Screening results deposited in PubChem by several laboratories.
rCAG binder = r(CAG) repeat RNA binding. TO-PRO-1 dye displacement fluorescence. inhibition, % at 3 µM. hit rate 1.3% among 370,000. AID 651821;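 active means inhibition above the plate cutoff, the mean of all test compounds on that plate plus 3 SD, cut at about 35% in these data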;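 further: higher means more dye released from RNA so lower well fluorescence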
HCV core dimer = blocks dimerization of HCV core protein; TR-FRET GST/Flag-core106 dimerization, 1536-well; inhibition, % at 5 µM; hit rate 0.33% among 300,000; AID 1899;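 active means inhibition above the mean of all tested compounds plus 3 SD, set per screening campaign, cut at about 45% in these data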
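Assay system: Tagged HCV core106 pair (GST and Flag) | Buffer or medium: KF-containing HEPES buffer, pH 7.45, DTT, CHAPS, BSA | Also added: Eu donor and XL665 acceptor anti-tag antibodies | Dosing: One concentration, 5 µM, in 0.5% DMSO | Timing: 4 h at 22.5 °C | Technique: TR-FRET 671 and 617 nm emission | Repeats: Singlicate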
ABHD5 PLIN5 PPI = ABHD5-PLIN5 protein interaction inhibition. Q00G26+Q8WTS1. Split G. princeps luciferase complementation, luminescence, 4 h. inhibition, % at 4 µM. hit rate 0.78% among 360,000;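 active means inhibition above the mean inhibition across every tested compound plus 3 SD, cut at about 22% in these data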
Target sequence (Q00G26 whole entry, looked up): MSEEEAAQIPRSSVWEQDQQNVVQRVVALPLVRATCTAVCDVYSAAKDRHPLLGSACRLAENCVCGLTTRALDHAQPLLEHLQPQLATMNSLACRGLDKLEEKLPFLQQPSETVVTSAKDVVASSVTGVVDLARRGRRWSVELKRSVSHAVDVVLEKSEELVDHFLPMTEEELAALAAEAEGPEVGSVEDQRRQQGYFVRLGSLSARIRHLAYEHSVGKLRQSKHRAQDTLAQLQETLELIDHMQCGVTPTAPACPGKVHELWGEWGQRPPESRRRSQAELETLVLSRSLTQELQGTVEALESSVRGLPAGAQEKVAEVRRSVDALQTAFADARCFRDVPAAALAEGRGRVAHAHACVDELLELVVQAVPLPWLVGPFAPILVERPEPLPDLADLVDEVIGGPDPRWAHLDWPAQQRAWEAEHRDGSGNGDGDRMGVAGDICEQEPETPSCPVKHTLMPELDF
Target sequence (Q8WTS1 whole entry, looked up): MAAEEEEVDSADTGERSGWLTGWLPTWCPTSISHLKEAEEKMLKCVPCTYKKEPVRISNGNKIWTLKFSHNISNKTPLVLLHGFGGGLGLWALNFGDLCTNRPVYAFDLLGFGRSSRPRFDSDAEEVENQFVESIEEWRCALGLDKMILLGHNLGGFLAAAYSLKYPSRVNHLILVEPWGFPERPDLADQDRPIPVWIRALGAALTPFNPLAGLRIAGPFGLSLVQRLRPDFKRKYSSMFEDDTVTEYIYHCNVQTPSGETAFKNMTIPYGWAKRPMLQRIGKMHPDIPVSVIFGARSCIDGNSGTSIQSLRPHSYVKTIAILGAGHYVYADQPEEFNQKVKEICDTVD
NadD block = inhibitors of Staphylococcus aureus NadD | inhibition, % at 20 µM | hit rate 0.78% among 360,000 | purified NadD enzyme, colorimetric absorbance read-out | AID 602399; in the data active means inhibition above about 26%
Each line names hits and unclear results; the compound was inactive in the other large screens. This is a sample that favours compounds with a hit; in the whole collection about 2.6% have one here.

O=C1CC(=O)N(CCNc2ncc(C(F)(F)F)cc2Cl)C(=O)N1	rCAG binder 51.4
CCNc1ccc(Br)cc(C(=O)/C=C/c2c(Cl)cccc2Cl)c1=O	ABHD5 PLIN5 PPI 44, NadD block 56 (no result: rCAG binder)
COc1ccc(NC(=O)N(C)C[C@H]2OCc3cnnn3CCCC(=O)N([C@H](C)CO)C[C@@H]2C)cc1	none (no result: HCV core dimer)
Cc1ccccc1N1CCN(C2=NC(=O)/C(=C/c3cn[nH]c3-c3ccccc3)S2)CC1	NadD block 40.5
O=C(Nc1ccccc1)c1nc[nH]c1C(=O)NCCCNC(=O)c1[nH]cnc1C(=O)Nc1ccccc1	none (no result: HCV core dimer)
COc1ccc(C(=O)C(CCC(CNC(C)(C)C)C(=O)c2ccc(OC)cc2)CNC(C)(C)C)cc1 (centres undefined)	ABHD5 PLIN5 PPI 41
COC(=O)c1cc2c(c3c4ccccc4n(S(=O)(=O)c4ccc(C)cc4)c13)C(=O)N(Cc1ccccc1)C2	none (no result: HCV core dimer, ABHD5 PLIN5 PPI, NadD block)
Clc1cccc(C2Nc3cccc4cccc(c34)N2)c1	HCV core dimer 47, NadD block 27
N#Cc1ccccc1CSc1nc2ccc(NC(=O)c3ccccc3C(=O)O)cc2s1	HCV core dimer 47
Oc1cccc(Nc2nc(O)c(/C=C3\C=Nc4ccccc43)s2)c1	rCAG binder 48
Cc1ccccc1C(=O)Nc1ccc(S(=O)(=O)Nc2onc(C)c2C)cc1	none
Cc1ccccc1-c1cc(C(=O)N2CCCC2)c2ccccc2n1	HCV core dimer 53
C=C1C(=O)CC2=C1[C@](Cc1ccc(F)cc1)(C(=O)OC)N(C(=O)c1ccccc1)C2	none (no result: HCV core dimer)
Cc1cc(/C=C2/SC(=S)N(c3cccc(C(F)(F)F)c3)C2=O)c(C)n1-c1cccnc1	NadD block 44 (no result: rCAG binder)
O=C(c1cccc(-n2cccc2)c1)N1CCN(S(=O)(=O)c2ccccc2)CC1	HCV core dimer 65.2
C=CCn1c(O)c(N=NC(=O)CNC(=O)/C=C/c2ccco2)c2ccccc21	HCV core dimer 49
COc1ccc(/C=N/NS(=O)(=O)c2ccc(F)cc2)cc1COc1cc(F)ccc1[N+](=O)[O-]	HCV core dimer 48
Cc1cc(=O)c2c(ccc3c(=O)cc(C)[nH]c32)[nH]1	none (no result: HCV core dimer, ABHD5 PLIN5 PPI, NadD block)
CCCCN(C)C(=O)CNc1nnnn1-c1ccccc1	none (no result: HCV core dimer, ABHD5 PLIN5 PPI, NadD block)
C=C1C(=O)C=C2CN(C(=O)c3ccccc3)[C@@](Cc3ccc(F)cc3)(C(=O)OC)[C@@H]12	ABHD5 PLIN5 PPI 75 (no result: rCAG binder)
C=CCn1c(SCC(=O)c2ccc(-c3ccccc3)cc2)nnc1-c1ccc(OC)cc1	none (no result: HCV core dimer, ABHD5 PLIN5 PPI, NadD block)
CCOc1ccc2nc(NS(=O)(=O)c3ccc(NC(C)=O)cc3)sc2c1	none
CC(=O)Cn1cnc2c(sc3nc(C)cc(C)c32)c1=O	none
C=CCn1c(=NC(=O)c2cc(Cl)sc2Cl)sc2cc(S(N)(=O)=O)ccc21	none
Cc1nn(C)cc1-c1cc(C(=O)O)c2ccccc2n1	none
Nc1cccc(C2=Nc3cccc4cccc(c34)N2)c1	HCV core dimer 72
CCSc1nnc(NC(=O)C2Cc3ccccc3CN2C(=O)c2ccco2)s1 (centres undefined)	HCV core dimer 85
CC(C)c1ccc(-c2nn(-c3ccccc3)cc2C2C(C#N)=C(N)OC3=C2C(=O)CC(C)(C)C3)cc1 (centres undefined)	HCV core dimer 48
CCCCc1c(-c2ccccc2OC)ncn1Cc1ccc(OC)c(Cl)c1	none (no result: HCV core dimer, ABHD5 PLIN5 PPI, NadD block)
Cc1ccccc1NC(=O)C1Cc2ccccc2CN1C(=O)c1ccco1 (centres undefined)	none
CC1CCN(C(=O)c2ncn3c2C(=O)N[C@H](C)C3)CC1	none (no result: HCV core dimer, ABHD5 PLIN5 PPI, NadD block)
CCOc1nc2ccccc2nc1NS(=O)(=O)c1ccccc1	none
CCN(CC)C(=O)CC[C@@H]1CC[C@]2(CCCN(Cc3ccc(Br)cc3)C2)O1	none (no result: HCV core dimer, ABHD5 PLIN5 PPI, NadD block)
O=C(COC(=O)c1cccc(S(=O)(=O)N2CCc3ccccc3C2)c1)NCc1ccco1	HCV core dimer 51
